Activity calls are given as the source filed them. The calls are words filed in the database; no cut-off is given here.
Legend:
Bacillus subtilis = assay: Antibacterial activity against Bacillus subtilis at 91 ug/ml measured up to 24 hrs by spectrophotometry; assay type: functional, organism-based
Method in brief: (§1)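 Compound suspended in water with 0.1% Me2SO and added to tube cultures of the bacterium growing on glucose minimal medium, to a maximum final concentration of 91 μg/ml. Growth followed by periodic absorbance readings at 540 nm over 24 hr of incubation. Complete inhibition scored at concentration limits of 1 and 91 μg/ml.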

Pseudomonas fluorescens = assay: Antibacterial activity against Pseudomonas fluorescens at 91 ug/ml measured up to 24 hrs by spectrophotometry; assay type: functional, organism-based; method in brief: as §1
KB [1] = assay: Growth inhibition of human KB cells at 25 ug/ml after 7 days by microscopy
KB [2] = assay: Growth inhibition of human KB cells at < 25 ug/ml after 7 days by microscopy; assay type: functional
KB [3] = assay: Growth inhibition of human KB cells at 25 to 100 ug/ml after 7 days by microscopy; assay type: functional, cell-based
Staphylococcus aureus = assay: Antibacterial activity against Staphylococcus aureus clinical isolate at 91 ug/ml measured up to 24 hrs by spectrophotometry; assay type: functional, organism-based
Method in brief: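 A recent clinical isolate was grown in tube cultures of nutrient broth. Compound was suspended in water containing 0.1% Me2SO and added to a maximum final concentration of 91 μg/ml. Absorbance at 540 nm was read periodically during 24 hr of incubation.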

KB [4] = assay: Growth inhibition of human KB cells at 25 ug/ml after 7 days by microscopy; assay type: functional; settings: 168 h, read-out: GI
KB [5] = assay: Growth inhibition of human KB cells at 150 ug/ml after 7 days by microscopy; assay type: functional, cell-based
KB [6] = assay: Growth inhibition of human KB cells at 50 ug/ml after 7 days by microscopy; assay type: functional; settings: 168 h, read-out: GI
KB [7] = assay: Growth inhibition of human KB cells at 10 ug/ml after 7 days by microscopy; assay type: functional; settings: 168 h, read-out: GI
KB [8] = assay: Growth inhibition of human KB cells at 12 ug/ml after 7 days by microscopy; assay type: functional, cell-based
L1210 = assay: Antitumor activity against mouse L1210 cells allografted in BDF1 mouse assessed as increase in life span at 0.2 mg, ip qd for 5 days relative to control; assay type: functional
Method in brief: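 Female BDF1 mice, 35 days old, ten per group, given 1 × 10⁶ viable L1210 cells ip on day 0. Treatment on days 1–5 was 0.2 mg per injection ip, once daily (1 mg total), suspended in saline with 0.05% carboxymethylcellulose. Controls received carrier only. Readout was the ratio of mean survival time (days) of treated to control mice (T/C).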

Row | SMILES | growth inhibition (GI) (Bacillus subtilis) | growth inhibition (GI) (Pseudomonas fluorescens) | also measured
1 | COc1cc2c(cc1OC)-c1c(cnn1-c1ccccc1)CC2 | Active | inactive | 
2 | COc1cc2c(cc1OC)-c1c(cnn1[C@H]1O[C@H](CO)[C@@H](O)[C@H](O)[C@H]1O)CC2 | inactive | inactive | 
3 | COc1cc2c(cc1OC)-c1nc(Nc3ccccc3)sc1CC2 | Active | inactive | growth inhibition (GI) (KB [1]): 50%
4 | COc1cc2ccc3c(c2cc1OC)CCc1cnoc1-3 | Active | inactive | 
5 | COc1ccc2c(c1)CCc1cnn(-c3ccccc3)c1-2 | Active | inactive | 
6 | COc1cc2c(cc1OC)-c1nc(C)sc1CC2 | inactive | inactive | 
7 | Oc1cc2c(cc1O)-c1c(cnn1-c1ccccc1)CC2 | Active | inactive | growth inhibition (GI) (KB [2]): 50%
8 | COc1ccc2c3c(ccc2c1)-c1c(cnn1[C@H]1O[C@H](COC(C)=O)[C@@H](OC(C)=O)[C@H](OC(C)=O)[C@H]1OC(C)=O)CC3 | Active | inactive | growth inhibition (GI) (KB [2]): 50%
9 | COc1cc2c(cc1OC)C1=NN(c3ccc(F)cc3)C(=O)[C@H]1CC2 | inactive | inactive | 
10 | COc1cc2c(cc1OC)C1=NNC(=O)[C@H]1CC2 | inactive | inactive | 
11 | COc1cc2c(cc1OC)-c1nocc1CC2 | inactive | inactive | 
12 | COc1cc2c(cc1OC)C1=NN(c3ccccc3)C(=O)[C@H]1CC2 | inactive | inactive | 
13 | COc1cc2c(cc1OC)-c1c(cnn1S(=O)(=O)c1ccc(C)cc1)CC2 | inactive | inactive | 
14 | COc1cc2c(cc1OC)-c1oncc1CC2 | Active | inactive | growth inhibition (GI) (KB [3]): inactive
15 | COc1cc2ccc3c(c2cc1OC)CCc1cn[nH]c1-3 | Active | inactive | growth inhibition (GI) (KB [3]): inactive
16 | COc1ccc2c(c1)CC[C@@H]1C(=O)NN=C21 | Active | inactive | growth inhibition (GI) (KB [1]): 50%
17 | COc1cc2ccc3c(c2cc1OC)CCc1cnn(-c2ccc(F)cc2)c1-3 | inactive | inactive | 
18 | COc1ccc2c(c1)CCc1cnn([C@H]3O[C@H](COC(C)=O)[C@@H](OC(C)=O)[C@H](OC(C)=O)[C@H]3OC(C)=O)c1-2 | Active | Active | growth inhibition (GI) (Staphylococcus aureus): Active; growth inhibition (GI) (KB [1]): 50%
19 | C=CCNc1nc2c(s1)CCc1cc(OC)c(OC)cc1-2 | Active | inactive | inhibition of growth at 25 µg/mL (KB [4]): 50%; growth inhibition (GI) (KB [5]): Active
20 | Oc1cc2ccc3c(c2cc1O)CCc1cn[nH]c1-3 | inactive | inactive | 
21 | COc1ccc(-n2ncc3c2-c2cc(OC)c(OC)cc2CC3)cc1 | Active | inactive | growth inhibition (GI) (KB [3]): inactive
22 | COc1cc2c(cc1OC)C1=NNC(=O)[C@@]1(C)CC2 | Active | inactive | growth inhibition (GI) (KB [1]): 50%
23 | COc1cc2c(cc1OC)-c1nc(N)sc1CC2 | Active | inactive | growth inhibition (GI) (KB [5]): Active; growth inhibition (GI) (KB [1]): 50%
24 | COc1cc2c(cc1OC)-c1[nH]ncc1CC2 | Active | inactive | inhibition of growth at 25 µg/mL (KB [4]): 50%; inhibition of growth at 50 µg/mL (KB [6]): 69%
25 | COc1cc2c(cc1OC)-c1c(cnn1[C@H]1O[C@H](COC(C)=O)[C@@H](OC(C)=O)[C@H](OC(C)=O)[C@H]1OC(C)=O)CC2 | inactive | inactive | 
26 | Oc1cc2ccc3c(c2cc1O)CCc1cnn(-c2ccc(F)cc2)c1-3 | Active | inactive | inhibition of growth at 10 µg/mL (KB [7]): 50%; growth inhibition (GI) (KB [2]): 50%
27 | Oc1ccc2c(c1)CCc1cnn(-c3ccccc3)c1-2 | inactive | inactive | 
28 | COc1ccc2c3c(ccc2c1)-c1c(cnn1[C@H]1O[C@H](CO)[C@@H](O)[C@H](O)[C@H]1O)CC3 | inactive | inactive | 
29 | Oc1cc2c(cc1O)-c1[nH]ncc1CC2 | Active | inactive | growth inhibition (GI) (KB [8]): Active; Ratio (L1210): 1.14; growth inhibition (GI) (KB [2]): 50%
30 | Oc1ccc(-n2ncc3c2-c2cc(O)c(O)cc2CC3)cc1 | inactive | inactive | 
